# Tests used:
# [1] = system: MCF7; experiment: Concentration required to reduce to 50% the number of MCF-7 cells with respect to untreated control after exposure to compound for 48 h; assay type: functional, cell-based, Homo sapiens
# How it was run: (§1)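 MCF-7 cells (DMEM with 25 mM HEPES, 2 mM L-glutamine, 10% FCS; 37 °C, 5% CO2) in exponential growth, 250000 cells/well, dosed after 24 h at 10, 50, 100, 500 μM for 2, 12, 24 or 48 h. Medium then replaced; MTT read at 570 nm (690 nm background) 5 days from start, versus time-matched washed control. IC50 from three replications.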
# [2] = system: MCF7; experiment: Concentration required to reduce to 50% the number of MCF-7 cells with respect to untreated control after exposure to compound for 24 h; assay type: functional, cell-based, Homo sapiens; how it was run: as §1
# [3] = system: MCF7; experiment: Concentration required to reduce to 50% the number of MCF-7 cells with respect to untreated control after exposure to compound for 12 h; assay type: functional, cell-based, Homo sapiens; how it was run: as §1
# [4] = system: MCF7; experiment: Concentration required to reduce to 50% the number of MCF-7 cells with respect to untreated control after exposure to compound for 2 h; assay type: functional, cell-based, Homo sapiens; how it was run: as §1
# [5] = system: MCF7; experiment: In vitro cytotoxicity of compound against MCF-7 cell line expressed as percent of viable cells compared to untreated control at a concentration of 100 uM; assay type: functional, cell-based; settings: Homo sapiens
# How it was run: (§2)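 First screen: exponential-phase MCF-7 cells (DMEM with 25 mM HEPES, 10% FCS, 37 °C, 5% CO2), 250000/well, given the ferrocenium salt 5–500 μM continuously for 48 h from 24 h after seeding. MTT (5 mg/mL in saline) added for 60 min; formazan read at 570 nm with 690 nm correction. Percent viable versus untreated control; mean of three replications.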
# [6] = system: MCF7; experiment: In vitro cytotoxicity of compound against MCF-7 cell line expressed as percent of viable cells compared to untreated control at a concentration of 500 uM; assay type: functional, cell-based; settings: Homo sapiens; how it was run: as §2
# [7] = system: MCF7; experiment: In vitro cytotoxicity of compound against MCF-7 cell line expressed as percent of viable cells compared to untreated control at a concentration of 50 uM; assay type: functional, cell-based; settings: Homo sapiens; how it was run: as §2
# [8] = system: MCF7; experiment: In vitro cytotoxicity of compound against MCF-7 cell line expressed as percent of viable cells compared to untreated control at a concentration of 5 uM; assay type: functional, cell-based; settings: Homo sapiens; how it was run: as §2
# [9] = system: MCF7; experiment: In vitro cytotoxicity of compound against MCF-7 cell line expressed as percent of viable cells compared to untreated control at a concentration of 10 uM; assay type: functional, cell-based; settings: Homo sapiens; how it was run: as §2
# [10] = system: MCF7; experiment: In vitro cytotoxicity against MCF-7 cell line as percent of viable cells compared to control at a concentration of 5 uM; assay type: functional, cell-based; settings: Homo sapiens
# [11] = system: MCF7; experiment: In vitro cytotoxicity against MCF-7 cell line as percent of viable cells compared to control at a concentration of 30 uM; assay type: functional, cell-based; settings: Homo sapiens
# [12] = system: MCF7; experiment: In vitro cytotoxicity against MCF-7 cell line expressed as percent of viable cells compared to untreated control at a concentration of 500 uM for 24 h; assay type: functional, cell-based; settings: Homo sapiens
# How it was run: (§3)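 Viability in MCF-7 cells (DMEM, 25 mM HEPES, 10% FCS, 37 °C, 5% CO2) seeded 250000/well and treated after 24 h for 24 h. Medium then replaced with fresh; MTT formazan read at 570 nm minus 690 nm, 5 days after treatment start. Percent of the untreated control washed at the same time; mean of three independent experiments.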
# [13] = system: MCF7; experiment: In vitro cytotoxicity against MCF-7 cell line expressed as percent of viable cells compared to untreated control at a concentration of 10 uM for 24 h; assay type: functional, cell-based; settings: Homo sapiens; how it was run: as §3
# [14] = system: MCF7; experiment: In vitro cytotoxicity against MCF-7 cell line as percent of viable cells compared to control at a concentration of 10 uM; assay type: functional, cell-based; settings: Homo sapiens
# [15] = system: MCF7; experiment: In vitro cytotoxicity against MCF-7 cell line expressed as percent of viable cells compared to untreated control at a concentration of 50 uM for 24 h; assay type: functional, cell-based; settings: Homo sapiens; how it was run: as §3
# [16] = system: MCF7; experiment: In vitro cytotoxicity against MCF-7 cell line expressed as percent of viable cells compared to untreated control at a concentration of 100 uM for 24 h; assay type: functional, cell-based; settings: Homo sapiens; how it was run: as §3
# [17] = system: MCF7; experiment: In vitro cytotoxicity against MCF-7 cell line as percent of viable cells compared to control at a concentration of 20 uM; assay type: functional, cell-based; settings: Homo sapiens
# [18] = system: MCF7; experiment: In vitro cytotoxicity against MCF-7 cell line as percent of viable cells compared to control at a concentration of 40 uM; assay type: functional, cell-based; settings: Homo sapiens
# [19] = system: MCF7; experiment: In vitro cytotoxicity against MCF-7 cell line as percent of viable cells compared to control at a concentration of 15 uM; assay type: functional, cell-based; settings: Homo sapiens
# [20] = system: MCF7; experiment: In vitro cytotoxicity against MCF-7 cell line expressed as percent of viable cells compared to untreated control at a concentration of 70 uM; assay type: functional, cell-based; settings: Homo sapiens
# How it was run: (§4)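 Exponential-phase MCF-7 cells, grown in DMEM with 25 mM HEPES, 2 mM L-glutamine and 10% FCS at 37 °C and 5% CO2, were seeded at 250000 cells/well. After 24 h they got a single agent for 24 h at 10, 20, 35, 50 or 70 μM, then fresh medium. Viability was read by MTT (570 nm, 690 nm background) 5 days from treatment start, as % of untreated control.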
# [21] = system: MCF7; experiment: In vitro cytotoxicity against MCF-7 cell line expressed as percent of viable cells compared to untreated control at a concentration of 50 uM; assay type: functional, cell-based; settings: Homo sapiens; how it was run: as §4
# [22] = system: MCF7; experiment: In vitro cytotoxicity against MCF-7 cell line expressed as percent of viable cells compared to untreated control at a concentration of 35 uM; assay type: functional, cell-based; settings: Homo sapiens; how it was run: as §4
# [23] = system: MCF7; experiment: In vitro cytotoxicity against MCF-7 cell line expressed as percent of viable cells compared to untreated control at a concentration of 10 uM; assay type: functional, cell-based; settings: Homo sapiens; how it was run: as §4
# [24] = system: MCF7; experiment: In vitro cytotoxicity against MCF-7 cell line expressed as percent of viable cells compared to untreated control at a concentration of 20 uM; assay type: functional, cell-based; settings: Homo sapiens; how it was run: as §4
Substance,IC50 [2] [µM],Viable cells [5] [%],Viable cells [6] [%],Viable cells [7] [%],Viable cells [8] [%],Viable cells [9] [%],further results
DECAMETHYLFERROCENIUM TETRAFLUOROBORATE,58,,,,,,IC50 [1]: 35 µM; IC50 [3]: 74 µM; IC50 [4]: 86 µM
FERROCENIUM TETRAFLUOROBORATE [listing 1 of 2 here],256,,,,,,IC50 [1]: 249 µM; IC50 [3]: 238 µM; IC50 [4]: 308 µM
"1,1'-dimethylferrocenium tetrafluoroborate",,90,17,93,99,100,
FERROCENIUM TETRAFLUOROBORATE [listing 2 of 2 here],,99,13,100,100,98,
[sequence] TETRAFLUOROBORATE,,10,11,32,100,88,Viable cells [10]: 94%; Viable cells [11]: 7%; Viable cells [12]: 4%; Viable cells [13]: 99%; Viable cells [14]: 88%; Viable cells [15]: 64%; Viable cells [16]: 14%; Viable cells [17]: 13%; Viable cells [18]: 3%; Viable cells [19]: 34%
[sequence] ACID TETRAFLUOROBORATE,,97,17,97,100,98,
BLEOMYCIN [listing 1 of 2 here],,,,,,,Viable cells [20]: 51%; Viable cells [21]: 48%; Viable cells [22]: 57%; Viable cells [23]: 69%; Viable cells [24]: 65%
FERROCENIUMBORONIC ACID TETRAFLUOROBORATE,,98,8,101,102,101,
BLEOMYCIN [listing 2 of 2 here],53,,,,,,

# Source: ChEMBL document CHEMBL1135737, “Water stability and cytotoxic activity relationship of a series of ferrocenium derivatives. ESR insights on the radical production during the degradation process” (J Med Chem, 2002)
